Each structure is given as a SMILES string. The campaign covered roughly 330,000 compounds. About 1,100 (0.33%) were called active.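 Rule for the calls: active = versus positive control, 20 µM dose yields 30% or more activation; inactive = the rest.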 What follows is part of a selection rich in actives, with near analogues and random picks from the rest.

The test can be described thus: activators of adaptive XBP1 UPR arm, primary screen, cell-based, CHO-XBP1 luciferase reporter, luminescence, uHTS (AID 463104).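 Note: 100% = tunicamycin at 10 µg/mL and 0% = DMSO only wells.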 To be noted: IRE1-XBP1 UPR activation, at 20 µM, hits give high values, percent of tunicamycin response, DMSO as zero. The method in brief:
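Material: CHO cell line with stable XBP1 luciferase reporter; schedule: 16-18 h cell attachment at 37 °C, then 6 h compound exposure; signal: glow luminescence from Steady-Glo reagent; medium: serum-containing F12 medium, 10% FBS; benchmarks: tunicamycin 10 µg/mL and vehicle-only wells; read-out: percent activation relative to tunicamycin reference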
On to `CN(C)CCCN(C(=O)c1ccc(S(=O)(=O)N2CCCCCC2)cc1)c1nc2ccc(Br)cc2s1`, for which the activation was 46.6% (active).

On to `Cc1ccc(NC(=O)c2cccs2)cc1S(=O)(=O)N(C)C`, for which the activation was 1.24% (inactive).

Turning to `COc1ccc(S(=O)(=O)N(CC(=O)N/N=C/c2ccccc2C(=O)O)c2ccccc2OC)cc1`, the activation was -1.28% (inactive).

In the case of `CN(c1cccc(NC(=O)c2ccc(CN3CCc4ccccc4C3)cc2)c1)S(C)(=O)=O`, the activation was -1.68% (inactive).

Turning to `Cc1ccc(CC2S/C(=C(/C#N)C(=O)N3CCOCC3)N(c3ccccc3)C2=O)cc1` (configuration not stated), the activation is -1.89% (inactive).

Regarding `Cc1ccc(SC(=O)COc2ccc(C)c(C)c2)cc1`, the activation is 65.8% (active).

With `O=C(Nc1ccc2nc3n(c(=O)c2c1)CCCCC3)c1ccccc1Cl`, the activation is 45.2% (active).

In the case of `COc1cc(N=Cc2c(O)c3ccccc3oc2=O)c(OC)cc1Cl`, the activation was -0.88% (inactive).

Take `CCOC(=O)c1c(NC(=O)CNC2CCCc3ccccc32)sc(C(N)=O)c1C` (configuration not stated): the activation is 39.6% (active).

For the compound `CN(C)C(=O)CCc1ccc2c3c([nH]c2c1)[C@]1(C)[C@@H](C(=O)N2CCCCC2)C[C@H](CC(=O)NCCC2=CCCCC2)C(=O)N1CC3`, the activation is -0.99% (inactive).

With `Cc1cc(N2CCOCC2)nc2ccc(NC(=S)N3CCN(Cc4ccccc4)CC3)cc12`, the activation was -2.17% (inactive).

For the compound `COc1ccc(CN2C(CC(=O)Nc3cccnc3)c3ccc(C(F)(F)F)cc3S2(=O)=O)cc1` (configuration not stated), the activation is -0.27% (inactive).

For `CCCN1CCn2c3c(c4cc(Br)ccc42)CCCC31` (configuration not stated), the activation is -0.93% (inactive).

`O=C(NCC(=O)N1CCN(c2ncc(C(F)(F)F)cc2Cl)CC1)c1ccc(Br)o1`: the activation is -1.88% (inactive).

Consider `CCC1CCCCN1S(=O)(=O)Cc1ccccc1Cl` (configuration not stated), for which the activation was -1.25% (inactive).

Consider `CC(C)(C)OC(=O)C[C@H]1C/C=C\C[C@@H](CC(=O)N[C@H](CO)Cc2ccccc2)C(=O)NC[C@@H](c2ccccc2)OC1=O`, for which the activation was 5.5% (inactive).

Turning to `O=c1c(Cl)c(NCc2ccc(F)cc2Cl)cnn1C12CC3CC(CC(C3)C1)C2`, the activation is -1.62% (inactive).

In the case of `CCn1c(SCC(=O)NNC(=O)c2ccc(OC)cc2)nnc1C(C)C`, the activation is -2.62% (inactive).

For the compound `CSc1nc2c(c(=O)[nH]1)C(c1cccc(Cl)c1Cl)CC(=O)N2` (configuration not stated), the activation was -1.96% (inactive).

For the compound `Cn1c2ccccc2c2c(C(=O)N3CCN(c4ccc(F)cc4)CC3)cn(C3CCCC3)c(=O)c21`, the activation was 6.07% (inactive).

`CN(C)c1ccc(NC(=O)c2ccncc2)c2ccccc12`: the activation is -0.55% (inactive).

For `CCOC(=O)N1CCN(C(=O)c2n[nH]c(=O)c3ccccc23)CC1`, the activation was -2.8% (inactive).

For the compound `COc1ccc(C2=NN(C(=O)c3ccccc3C(=O)O)C(c3ccccc3O)C2)cc1` (configuration not stated), the activation is -1.79% (inactive).

For the compound `CCN1C(=O)N[C@@H](c2ccccc2)[C@H](C(C)=O)[C@H]1C`, the activation was 34.5% (active).

As to `COC(=O)Cc1csc(Nc2c(C)n(C)n(-c3ccccc3)c2=O)n1`, the activation is -0.87% (inactive).

For `N#CCC(=O)N/N=C/c1cn(Cc2ccc3ccccc3c2)c2ccccc12`, the activation is 77.3% (active).

Consider `Nc1ccc(OCC(O)C[n+]2ccc(CCS(=O)(=O)[O-])cc2)cc1` (configuration not stated), for which the activation was -2.33% (inactive).

In the case of `COc1ccc(C(=O)OCC(=O)N2CC(=O)Nc3ccccc32)cc1Br`, the activation was 0.2% (inactive).

Take `CC(C)(C)c1cc(P(=O)(c2ccccc2)c2ccccc2)ccc1O`: the activation is -1.41% (inactive).

For `Cc1ccc(CS(=O)(=O)CCC(=O)NCc2ccc(F)cc2)cc1`, the activation was -1.62% (inactive).

Consider `COCCNC(=O)c1ccc(Cn2c(SCC(=O)NCC3CCCO3)nc3ccc(Br)cc3c2=O)cc1` (configuration not stated), for which the activation is -6.18% (inactive).

In the case of `CC(=O)Nc1ccc(Nc2nc3c(S(=O)(=O)c4ccc(C)c(C)c4)nnn3c3ccccc23)cc1`, the activation is 3.91% (inactive).

`COc1ccc(C2CC(=O)Nc3sc(=N)c4c(N)c(C#N)c(N)nc4c32)cc1OC` (configuration not stated): the activation was 2.45% (inactive).

For `Cc1ccc(-n2c(O)c(C=Nc3ccc(S(=O)(=O)Nc4ncccn4)cc3)c3ccccc3c2=O)cc1C`, the activation is -1.86% (inactive).

Regarding `Cc1csc(NC(=O)C2CCCN2C(=O)OCC(C)C)n1` (configuration not stated), the activation was -2.24% (inactive).

In the case of `C=CCN(CC=C)S(=O)(=O)c1ccc(C(=O)Nc2nc3c(s2)CCc2ccccc2-3)cc1`, the activation was 35.1% (active).

Consider `Cc1nonc1NC(=O)CSc1nc2ccccc2cc1C#N`, for which the activation is -3.02% (inactive).

Turning to `CN(Cc1ccccc1)CC(O)COc1ccc(CNCc2cc3ccccc3s2)cc1` (configuration not stated), the activation was -0.93% (inactive).

Turning to `O=C(/C=C/c1ccccc1)c1ccccc1O`, the activation was 78.8% (active).

In the case of `Cc1cc(NC(=O)COc2ccccc2C#N)no1`, the activation was 6.89% (inactive).

On to `COc1ccccc1N=C(C)C1=C(O)COC1=O`, for which the activation was 0.65% (inactive).

In the case of `Cc1cccc(Nc2nc3c(S(=O)(=O)c4ccccc4)nnn3c3ccccc23)c1C`, the activation was 94% (active).

For `C=CC[C@@H](CC(=O)N[C@@H](CO)Cc1ccccc1)C(=O)NCCOC(=O)[C@@H](CC=C)CC(=O)OC(C)(C)C`, the activation is -2.2% (inactive).

For the compound `CCCCCCCCCCOC(=O)Cn1c(COc2ccc(C)cc2)[n+](C)c2ccccc21`, the activation was 41.7% (active).

As to `COc1ccc(C)cc1N(C)C(=O)c1coc(=O)c2ccccc12`, the activation was 2.41% (inactive).

Turning to `CCOC1CCCCC1NS(=O)(=O)c1ccc(Cl)cc1` (configuration not stated), the activation was -1.12% (inactive).

In the case of `COc1cccc(NC(=O)C(Sc2nnnn2C)c2ccccc2)c1` (configuration not stated), the activation was -3.49% (inactive).

Consider `Cc1ccc(Nc2nc(N)nc(CSc3nnc(C)s3)n2)cc1`, for which the activation is 3.11% (inactive).

As to `CC(=NCc1ccc2c(c1)OCO2)C1=C(O)c2ccccc2C1=O`, the activation is 1.05% (inactive).

Regarding `CCN(CC(=O)NCc1ccc(Cl)cc1)C(=O)CSc1ccccc1`, the activation was -3.45% (inactive).

In the case of `C=CC[C@@H](CC(=O)N[C@@H](CO)Cc1ccccc1)C(=O)N[C@H](COC(=O)[C@H](CC=C)CC(=O)OC(C)(C)C)Cc1ccccc1`, the activation is 32.4% (active).

Regarding `O=C(NCCCN1CCCCC1)c1ccc2c(c1)NC(=O)C(N1CCOCC1)S2` (configuration not stated), the activation was -1.68% (inactive).

`COc1ccccc1CNC(=O)c1ccc(Cl)c(S(=O)(=O)N2CCCC2)c1`: the activation is -2.56% (inactive).

Turning to `CCOc1ccccc1C1CC(c2cccc(NS(C)(=O)=O)c2)=NN1C(=O)c1ccccc1` (configuration not stated), the activation was -3.45% (inactive).

With `COC(=O)c1c(NC(=O)COc2ccc(Cl)cc2Cl)sc2c1CC(C)(C)NC2(C)C`, the activation was 74.2% (active).

As for `O=c1c2ccccc2nc2n1C(CSCc1cccc(C(F)(F)F)c1)CS2` (configuration not stated), the activation is -4.03% (inactive).

`NC(=O)Nc1ccc(C(=O)OCC(=O)NC2CCCc3ccccc32)cc1` (configuration not stated): the activation is -2.79% (inactive).

For `COc1ccc(NC(=O)CN(C)C(=O)/C=C/c2cn(Cc3ccccc3)nc2-c2cccnc2)cc1`, the activation is -0.51% (inactive).

As to `COc1cccc(Cn2cc(/C=N/NC(=O)c3cc(O)cc(O)c3)c3ccccc32)c1`, the activation was -0.87% (inactive).

Turning to `CCOC(=O)C1=C(O)/C(=C/c2ccc(OCC(=O)Nc3ccc(C)cc3)cc2)N=C1C`, the activation is 51.4% (active).

With `CC(C)c1nccn1S(=O)(=O)c1cc([N+](=O)[O-])ccc1Cl`, the activation was 0.9% (inactive).

Take `O=C(COC(=O)/C=C/c1cn(-c2ccccc2)nc1-c1cccnc1)Nc1ccc(Cl)cc1Cl`: the activation was 43.9% (active).

Turning to `Cc1ccc(-c2ccc(/C=C(\C#N)C(N)=S)o2)c([N+](=O)[O-])c1`, the activation was -0.81% (inactive).

Consider `O=C(COC(=O)Cc1ccc(Br)cc1)Nc1c(F)c(F)c(F)c(F)c1F`, for which the activation is 0.94% (inactive).

Consider `CCN1C(=NCCc2cccnc2)N[C@@H](c2ccccc2)[C@H](C(=O)OC)[C@H]1C`, for which the activation is 0.09% (inactive).

Turning to `CCc1nn(-c2cc(Oc3cccc4ccccc34)nc(-c3ccccc3)n2)c(N)c1C#N`, the activation is 79.6% (active).

Regarding `c1ccc(-n2nnnc2NC2CCCCCC2)cc1`, the activation was -3.04% (inactive).

`Cc1ccc(C(=O)N/C(=C/c2ccc(-c3cccc([N+](=O)[O-])c3)o2)C(=O)NCCCN(C)C)cc1`: the activation was 0.17% (inactive).

`CN(C)C(=O)CCc1ccc2c3c([nH]c2c1)[C@]1(CCc2ccccc2)[C@@H](C(=O)N2CCCCC2)C[C@H](CC(=O)NCCC2=CCCCC2)C(=O)N1CC3`: the activation is 37.8% (active).

As to `COc1ccc(NC(=O)/C(C#N)=C\c2cc(OC)c(OCc3ccc(C(=O)O)cc3)cc2Br)cc1`, the activation is -2.72% (inactive).

Take `Nc1nc(Nc2ccccc2F)nc(NC2CCCCC2)c1[N+](=O)[O-]`: the activation is 11.1% (inactive).

Regarding `c1ccc2c(c1)C(=NC1CCCCC1)NC2=NC1CCCCC1`, the activation was 3.14% (inactive).

Regarding `Cc1cc2c(C)nc(N/N=C/c3ccccc3)nc2o1`, the activation is 4.19% (inactive).

`CN1C(=O)/C(=C/c2ccc(C(=O)NC3CCCC3)cc2)Oc2ccccc21`: the activation was 33.7% (active).

On to `O=C(Nc1ccc(S(=O)(=O)N2CCc3ccccc3C2)cc1)c1ccccc1`, for which the activation is -1.11% (inactive).

In the case of `COc1ccc(CNC(=O)CCC(=O)Nc2nnc(C(C)C)s2)cc1`, the activation is 2.87% (inactive).

For the compound `COc1ccc(C(=O)COC(=O)CNC(=O)c2cccs2)cc1Br`, the activation is 0.35% (inactive).

In the case of `CCc1nc(C)cn1S(=O)(=O)c1cc(OC)c(C)cc1C`, the activation was -2.38% (inactive).

Consider `COC(=O)Cc1csc(/N=C/c2c(O)n(-c3cccc(C(F)(F)F)c3)c(=O)c3ccccc23)n1`, for which the activation is 46.3% (active).

For the compound `CC1CCCCC12NC(=O)N(CC(=O)N1CCN(c3ccccc3)CC1)C2=O` (configuration not stated), the activation is -1.08% (inactive).

As for `CCCc1nc2ccccc2c(=O)n1NC(=O)c1c(O)c2ccccc2[nH]c1=O`, the activation is -2.34% (inactive).

Take `O=C(COc1ncnc2ccccc12)NC(=O)NCc1ccccc1`: the activation is -0.7% (inactive).

In the case of `Cc1ccc(S(=O)(=O)c2nnn3c2nc(N2CCN(c4ccccn4)CC2)c2ccccc23)cc1`, the activation was -2.5% (inactive).

Turning to `O=C(N/C(=C/c1ccc(Cl)cc1)C(=O)N1CCCCC1)c1ccco1`, the activation was -3.57% (inactive).

Consider `Cc1noc(C)c1CSCC(=O)N(CCC(C)C)c1c(N)n(Cc2ccccc2)c(=O)[nH]c1=O`, for which the activation is -4.01% (inactive).

Take `Cc1ccc(SCC(=O)NC(=O)NCc2ccco2)c(C)c1`: the activation was 1.4% (inactive).

Consider `Cc1ccc(N2C(=O)CC(N3CCSCC3)C2=O)c(C)c1` (configuration not stated), for which the activation was 2.27% (inactive).

The values above are taken from PubChem BioAssay AID463104 (Sanford-Burnham Center for Chemical Genomics, 2010).
